From ChEMBL document CHEMBL1159388, “Steroidal glycosides from the rhizomes of Dioscorea spongiosa” (2003)
Where a SMILES comes first, the peptide text is derived from it. Bridges are numbered along the chain shown (N, C = ends). [ ]: non-standard residue; d: D form. Asu = N[C@@H](CCCCCC(=O)O)C(=O)O

Columns and labels:
Assay type in all cases: functional
[1] = Antiosteoporotic activity in mouse parietal bone assessed as inhibition of parathyroid hormone induced bone resorption at 200 uM
Summary of the method: (§1)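 Mice aged 2 days received 45CaCl2 (2 μCi) subcutaneously; parietal bones were taken 2 days later and cultured on grids at the gas-liquid interface. Medium was Ham's F-12 with NaHCO3, 1.0 mM CaCl2 and 5% heat-inactivated horse serum, at 37 °C under 5% CO2. After 24 h preculture, bones were exposed to PTH (2×10^-9 M final) plus sample for 6 days, medium changed at day 3. Four bones per group.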

[2] = Antiosteoporotic activity in mouse parietal bone assessed as inhibition of parathyroid hormone induced bone resorption by measuring 45Ca release at 20 uM by scintillation counting; parameters: scale not given: the % may be the effect or the level left; summary of the method: as §1
[3] = Antiosteoporotic activity in mouse parietal bone assessed as inhibition of parathyroid hormone induced bone resorption by measuring 45Ca release at 200 uM by scintillation counting; parameters: scale not given: the % may be the effect or the level left; summary of the method: as §1
[4] = Antiosteoporotic activity in mouse parietal bone assessed as inhibition of parathyroid hormone induced bone resorption by measuring 45Ca release by scintillation counting; parameters: scale not given: the % may be the effect or the level left; summary of the method: as §1

SMILES	inhibition (INH) [1]	Activity [2]	Activity [3]	Activity [4]
CC(=O)[C@H]1[C@@H](OC(=O)CCC(C)CO[C@@H]2O[C@H](CO)[C@@H](O)[C@H](O)[C@H]2O)C[C@H]2[C@@H]3CC=C4C[C@@H](O[C@@H]5O[C@H](CO)[C@@H](O[C@@H]6O[C@@H](C)[C@H](O)[C@@H](O)[C@H]6O)[C@H](O)[C@H]5O[C@@H]5O[C@@H](C)[C@H](O)[C@@H](O)[C@H]5O)CC[C@]4(C)[C@H]3CC[C@@]21C (stereo partly drawn) [HYPOGLAUCIN G]	66.7%	22.8%	19.2%	–
C=C[C@@H](CCCCC)O[C@H]1O[C@H](CO[C@@H]2OC[C@H](O)[C@H](O)[C@H]2O)[C@@H](O)[C@H](O)[C@H]1O	61.6%	23.8%	20.7%	–
CC(C)C[C@H](NC(=O)[C@H](CCCCN)NC(=O)CNC(=O)[C@H](CC(C)C)NC(=O)[C@@H](NC(=O)[C@@H]1CCCCCC(=O)N[C@@H](CO)C(=O)N[C@@H](CC(N)=O)C(=O)N[C@@H](CC(C)C)C(=O)N[C@@H](CO)C(=O)N[C@@H]([C@@H](C)O)C(=O)N1)C(C)C)C(=O)N[C@@H](CO)C(=O)N[C@@H](CCC(N)=O)C(=O)N[C@@H](CCC(=O)O)C(=O)N[C@@H](CC(C)C)C(=O)N[C@@H](Cc1cnc[nH]1)C(=O)N[C@@H](CCCCN)C(=O)N[C@@H](CC(C)C)C(=O)N[C@@H](CCC(N)=O)C(=O)N[C@H](C(=O)N[C@@H](Cc1ccc(O)cc1)C(=O)N1CCC[C@H]1C(=O)N[C@@H](CCCNC(=N)N)C(=O)N[C@H](C(=O)N[C@@H](CC(=O)O)C(=O)N[C@H](C(=O)NCC(=O)N[C@@H](C)C(=O)NCC(=O)N[C@H](C(=O)N1CCC[C@H]1C(N)=O)[C@@H](C)O)C(C)C)[C@@H](C)O)[C@@H](C)O [ELCITONIN] (SNLST[Asu]VLGKLSQELHKLQTYPRTDVGAGTP-NH2; lactam N-6)	–	–	–	18.4%
CO[C@]1(CC[C@@H](C)CO[C@@H]2O[C@H](CO)[C@@H](O)[C@H](O)[C@H]2O)O[C@H]2C[C@H]3[C@@H]4CC=C5C[C@@H](O[C@@H]6O[C@H](CO)[C@@H](O[C@@H]7O[C@@H](C)[C@H](O)[C@@H](O)[C@H]7O)[C@H](O)[C@H]6O[C@@H]6O[C@@H](C)[C@H](O)[C@@H](O)[C@H]6O)CC[C@]5(C)[C@H]4CC[C@]3(C)[C@H]2[C@@H]1C [METHYLPROTODIOSCIN]	89.9%	24.9%	17.4%	–
CC(C)CC[C@H](O)[C@@H](C)[C@H]1[C@@H](O[C@@H]2O[C@H](CO)[C@@H](O)[C@H](O)[C@H]2O)C[C@H]2[C@@H]3CC=C4C[C@@H](O[C@@H]5O[C@H](CO)[C@@H](O[C@@H]6O[C@@H](C)[C@H](O)[C@@H](O)[C@H]6O)[C@H](O)[C@H]5O[C@@H]5O[C@@H](C)[C@H](O)[C@@H](O)[C@H]5O)CC[C@]4(C)[C@H]3CC[C@]12C [SPONGIOSIDES A]	63.6%	30.9%	17.1%	–
